The source of these data is publication PMC8906121 (Current Research in Parasitology & Vector-borne Diseases, 2021).

Where “and” joins values, the source holds several entries; their conditions need not be identical. Equal values may be shown once.

The test system of data set [1] is Anopheles funestus FANG (susceptible). Briefly: Glazed tile contact bioassay, strain FANG. Format: in vivo. Conditions: for LC50 (solo contact toxicity of synergist): synergist alone, 30 min exposure; for LC50 (solo contact toxicity of synergist) / LC50: mortality 24 h; for LC50: female adults, contact exposure 30 min. The method, boiled down:
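Adults aged 3–5 days, chilled to anaesthetize, recovered 1 h, then held 30 min on acetone-treated glazed tiles in two replicates of 10. Kept overnight on 10% dextrose; mortality scored at 24 h. Acetone-only control; Abbott correction for 5–20% control mortality, above 20% invalid. At least five repeats; probit LC50 with 95% CI. Synergist solo toxicity was tested the same way at 250–10,000 ppm.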

Data set [2] concerns Anopheles funestus FUMOZ-R (resistant). Briefly: Glazed tile contact bioassay, strain FUMOZ-R. The class given is in vivo. Conditions: for LC50 (solo contact toxicity of synergist): synergist alone, 30 min exposure; for LC50 (solo contact toxicity of synergist) / LC50: mortality 24 h; for LC50: female adults, contact exposure 30 min.
In another data set the target is Drosophila wildtype VGSC. Conditions: Drosophila wildtype VGSC expressed in Xenopus oocytes; ref Vais et al., 2003; cited from earlier work.
Data set [3] addresses para-type voltage-gated sodium channels of Musca domestica (Musca domestica, UniProt Q25439). Briefly: Fluorescence-based membrane potential cation influx assay. Conditions: for EC50: EC50, HEK293-VGSC cells, membrane potential fluorescence. The class given is cell-based.
In data set [4] the test system is cytochrome P450s of microsomal preparations of Anopheles funestus strain FUMOZ-R. Briefly: Michaelis-Menten kinetics of BOMFC O-debenzylation, FUMOZ-R microsomes. Format: biochemical. Conditions: read-out: apparent Km. The method, boiled down:
(§1)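 Microsomes from 30–50 adults, homogenized in pH 7.6 phosphate buffer with sucrose, DTT and EDTA, then spun 5,000× g, 15,000× g and 100,000× g at 4 °C. 4 μg protein incubated 1 h at 20 ± 1 °C with eleven BOMFC levels (200–0.195 μM) and 1 mM NADPH, in 0.01% zwittergent with 0.05% BSA. Stopped with pH 10 red-ox mix; hydroxycoumarin fluorescence read; quadruplicates; Michaelis-Menten fit.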

In data set [5] the test system is cytochrome P450s of microsomal preparations of Anopheles funestus strain FANG. Nature of the data set: Michaelis-Menten kinetics of BOMFC O-debenzylation, FANG microsomes. Format: biochemical. The settings on record: read-out: apparent Km. The procedure, abridged:
as §1

Sequence of para-type voltage-gated sodium channels of Musca domestica (Q25439 1-2105): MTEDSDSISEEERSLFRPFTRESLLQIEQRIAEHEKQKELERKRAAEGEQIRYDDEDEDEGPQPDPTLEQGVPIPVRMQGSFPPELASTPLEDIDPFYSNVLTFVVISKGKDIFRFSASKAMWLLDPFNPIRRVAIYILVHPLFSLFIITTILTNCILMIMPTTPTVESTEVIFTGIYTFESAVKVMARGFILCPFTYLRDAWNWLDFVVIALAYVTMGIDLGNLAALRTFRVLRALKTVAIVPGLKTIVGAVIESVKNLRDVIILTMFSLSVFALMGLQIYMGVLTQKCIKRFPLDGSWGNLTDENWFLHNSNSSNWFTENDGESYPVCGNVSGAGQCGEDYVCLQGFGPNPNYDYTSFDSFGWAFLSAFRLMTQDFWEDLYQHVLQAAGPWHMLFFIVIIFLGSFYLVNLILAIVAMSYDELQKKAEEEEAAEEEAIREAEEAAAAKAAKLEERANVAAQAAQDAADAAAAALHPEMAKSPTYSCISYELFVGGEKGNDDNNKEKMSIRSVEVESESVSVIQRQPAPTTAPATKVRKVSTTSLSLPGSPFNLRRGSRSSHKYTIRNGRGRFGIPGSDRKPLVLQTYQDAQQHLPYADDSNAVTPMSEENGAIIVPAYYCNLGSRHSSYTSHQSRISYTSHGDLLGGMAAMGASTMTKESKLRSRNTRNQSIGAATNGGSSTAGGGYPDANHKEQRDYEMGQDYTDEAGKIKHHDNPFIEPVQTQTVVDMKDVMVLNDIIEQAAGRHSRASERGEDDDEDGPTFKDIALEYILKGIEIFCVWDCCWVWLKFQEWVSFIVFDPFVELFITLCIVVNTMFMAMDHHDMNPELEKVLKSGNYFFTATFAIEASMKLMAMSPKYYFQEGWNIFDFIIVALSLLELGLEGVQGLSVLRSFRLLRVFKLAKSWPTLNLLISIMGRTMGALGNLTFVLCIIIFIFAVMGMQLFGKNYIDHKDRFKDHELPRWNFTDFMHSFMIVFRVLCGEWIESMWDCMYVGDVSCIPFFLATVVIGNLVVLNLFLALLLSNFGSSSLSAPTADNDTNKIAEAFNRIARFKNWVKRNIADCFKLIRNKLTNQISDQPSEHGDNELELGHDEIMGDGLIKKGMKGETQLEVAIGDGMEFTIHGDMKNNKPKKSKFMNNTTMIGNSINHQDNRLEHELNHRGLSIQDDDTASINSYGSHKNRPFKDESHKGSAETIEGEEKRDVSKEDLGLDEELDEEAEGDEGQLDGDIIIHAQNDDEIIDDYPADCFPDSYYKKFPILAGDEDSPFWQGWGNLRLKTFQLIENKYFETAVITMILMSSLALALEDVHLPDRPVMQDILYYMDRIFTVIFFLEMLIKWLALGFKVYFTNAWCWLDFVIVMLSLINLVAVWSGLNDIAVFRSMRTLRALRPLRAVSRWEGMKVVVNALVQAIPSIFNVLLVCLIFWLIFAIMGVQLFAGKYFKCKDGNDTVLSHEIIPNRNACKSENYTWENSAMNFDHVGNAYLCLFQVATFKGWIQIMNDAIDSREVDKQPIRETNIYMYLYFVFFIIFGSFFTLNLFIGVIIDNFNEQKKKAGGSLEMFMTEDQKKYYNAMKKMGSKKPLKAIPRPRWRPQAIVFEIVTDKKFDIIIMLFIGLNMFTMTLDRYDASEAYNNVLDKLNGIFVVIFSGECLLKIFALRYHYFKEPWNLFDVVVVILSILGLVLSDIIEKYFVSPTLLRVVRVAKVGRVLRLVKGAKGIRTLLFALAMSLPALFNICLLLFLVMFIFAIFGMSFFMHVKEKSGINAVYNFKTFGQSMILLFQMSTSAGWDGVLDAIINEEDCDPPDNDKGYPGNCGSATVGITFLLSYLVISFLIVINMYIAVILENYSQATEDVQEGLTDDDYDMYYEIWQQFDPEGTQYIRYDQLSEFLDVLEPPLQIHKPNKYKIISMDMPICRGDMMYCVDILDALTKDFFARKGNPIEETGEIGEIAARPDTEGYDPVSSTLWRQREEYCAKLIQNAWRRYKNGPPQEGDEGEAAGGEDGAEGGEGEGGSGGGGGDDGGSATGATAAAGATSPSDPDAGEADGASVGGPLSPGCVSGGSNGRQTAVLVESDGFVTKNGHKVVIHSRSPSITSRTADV

In the case of `CCCCOCCOCCOCc1cc2c(cc1CCC)OCO2` [PBO, piperonyl butoxide], the “LC50 (solo contact toxicity of synergist)” value in data set [1] is listed as 325 mg/m^2; in data set [2], > 1,000 mg/m^2.
Usually Kd stands for a measure of binding affinity in units of concentration. Broadly, the EC50 is the midpoint of the concentration-response curve. High values mean lower potency in that assay, low ones higher potency in that assay. Take `CC1(C)[C@H](C(=O)O[C@H](C#N)c2cccc(Oc3ccccc3)c2)[C@@H]1C=C(Br)Br` [Deltamethrin, deltamethrin]: the LC50 in data set [1] was 0.0206 mg/m^2; in data set [2], 4.61 mg/m^2. Moreover, the Kd at Drosophila wildtype VGSC was 4.7 nM. Moreover, in data set [3], the EC50 is 5.29 nM and 5.3 nM.
For the molecule `CCCOC/C(=N\c1ccc(Cl)cc1C(F)(F)F)n1ccnc1` [Triflumizole, triflumizole], the “LC50 (solo contact toxicity of synergist)” value in data set [1] worked out at 136 mg/m^2; in data set [2], 392 mg/m^2.
Take `CC1(C)C(C=C(Cl)Cl)C1C(=O)OC(C#N)c1cccc(Oc2ccccc2)c1` (stereo not drawn) [Cypermethrin]: the LC50 is given as 0.0968 mg/m^2 in data set [1] and 7.54 mg/m^2 in data set [2]. Moreover, the EC50 in data set [3] is 38.9 nM.
Regarding `CC1(C)[C@H](C=C(Cl)Cl)[C@H]1C(=O)OCc1c(F)c(F)cc(F)c1F` [Transfluthrin, 2,3,5,6-tetrafluorobenzyl(1R,3S)-3-(2,2-dichlorovinyl)-2,2-dimethylcyclo-propanecarboxylate], the figures for the LC50 in data set [1] and in data set [2] were 0.023 mg/m^2 and 0.0576 mg/m^2, respectively. For the same molecule, the “fold more active than permethrin” value in data set [1] (glazed tile bioassays against strain FANG) was not above 25 fold. In addition, the “fold less active on VGSC than deltamethrin” value in data set [3] (compared with deltamethrin) is on record as “more than 100 fold”.
In the case of `CC1(C)C(C=C(Cl)Cl)C1C(=O)OCc1cccc(Oc2ccccc2)c1` (stereo not drawn) [Permethrin, permethrin], the LC50 is listed as 0.543 mg/m^2 in data set [1] and 4.21 mg/m^2 in data set [2]. The “RR fold lower than for deltamethrin” value in data set [2] (FUMOZ-R resistance ratio compared with deltamethrin) was approximately 30 fold. The “Resistance ratio (RR)” value in data set [2] (LC50 FUMOZ-R divided by LC50 FANG) is reported as 7.76. Further, the midpoint of the response in data set [3], the EC50, lay at 721 nM.
The term mortality denotes the percentage killed. `Nn1nnc2ccccc21` [1-ABT, 1-aminobenzotriazole]: the mortality at 750 mg/m2 in data set [1] (Anopheles funestus) and in data set [2] (Anopheles funestus) was less than 10% in each case.
For orientation: Km means the concentration of substrate that gives half-maximal velocity. For the molecule `O=c1cc(C(F)(F)F)c2ccc(OCOCc3ccccc3)cc2o1` [BOMFC, 7-benzyloxymethoxy-4-trifluoromethylcoumarin], the Km in data set [4] is 4.41 µM; in data set [5], 5.76 µM.
